ChEMBL document CHEMBL1154674, “Synthesis and evaluation of three 18F-labeled aminophenylbenzothiazoles as amyloid imaging agents” (J Med Chem, 2009)

Key:
Format in all cases: ADME, organism-based
[1] = Biodistribution in NMRI mouse urine at 3.7 MBq/mL, iv after 2 mins by gamma counting; details: in vivo
In short: (§1)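 Male NMRI mice (30-40 g) under isoflurane (1.5-2.5% in oxygen) got 0.1 mL of HPLC-purified tracer diluted with 0.9% NaCl to 3.7 MBq/mL (ethanol ≤10%) via tail vein. Mice were decapitated at 2 or 60 min p.i., and organs, blood and urine were weighed and γ-counted. Values are background-corrected %ID or %ID/g, with blood mass taken as 7% of body mass.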

[2] = Biodistribution in NMRI mouse urine at 3.7 MBq/mL, iv after 60 mins by gamma counting; details: in vivo, 1 h; in short: as §1
[3] = system: Kidney; assay: Biodistribution in NMRI mouse kidney at 3.7 MBq/mL, iv after 2 mins by gamma counting; details: in vivo; in short: as §1
[4] = system: Kidney; assay: Biodistribution in NMRI mouse kidney assessed per gram of tissue at 3.7 MBq/mL, iv after 2 mins by gamma counting; details: in vivo; in short: as §1
[5] = system: Kidney; assay: Biodistribution in NMRI mouse kidney assessed per gram of tissue at 3.7 MBq/mL, iv after 60 mins by gamma counting; details: in vivo, 1 h; in short: as §1
[6] = system: Kidney; assay: Drug level in NMRI mouse kidney assessed as standard uptake value at 3.7 MBq/mL, iv after 2 mins by gamma counting; details: in vivo
In short: (§2)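 Male NMRI mice (30-40 g) were anaesthetised with isoflurane. Each received 0.1 mL of HPLC-purified tracer, diluted in 0.9% NaCl to 3.7 MBq/mL (ethanol ≤10%), via a tail vein. Mice were decapitated at 2 or 60 min. Organs were dissected, weighed and γ-counted with background correction. SUV = (organ cpm/organ weight)/(total recovered counts/body weight). Blood mass was taken as 7% of body mass.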

[7] = system: Kidney; assay: Drug level in NMRI mouse kidney assessed as standard uptake value at 3.7 MBq/mL, iv after 60 mins by gamma counting; details: in vivo, 1 h; in short: as §2
[8] = system: Liver; assay: Biodistribution in NMRI mouse liver at 3.7 MBq/mL, iv after 2 mins by gamma counting; details: in vivo; in short: as §1
[9] = system: Liver; assay: Biodistribution in NMRI mouse liver at 3.7 MBq/mL, iv after 60 mins by gamma counting; details: in vivo, 1 h; in short: as §1
[10] = system: Liver; assay: Biodistribution in NMRI mouse liver assessed per gram of tissue at 3.7 MBq/mL, iv after 2 mins by gamma counting; details: in vivo
[11] = system: Liver; assay: Drug level in NMRI mouse liver assessed as standard uptake value at 3.7 MBq/mL, iv after 2 mins by gamma counting; details: in vivo; in short: as §2
[12] = Biodistribution in NMRI mouse spleen/pancreas at 3.7 MBq/mL, iv after 2 mins by gamma counting; details: in vivo; in short: as §1
[13] = Biodistribution in NMRI mouse spleen/pancreas at 3.7 MBq/mL, iv after 60 mins by gamma counting; details: in vivo, 1 h; in short: as §1
[14] = Biodistribution in NMRI mouse spleen/pancreas assessed per gram of tissue at 3.7 MBq/mL, iv after 2 mins by gamma counting; details: in vivo; in short: as §1
[15] = Biodistribution in NMRI mouse spleen/pancreas assessed per gram of tissue at 3.7 MBq/mL, iv after 60 mins by gamma counting; details: in vivo, 1 h; in short: as §1
[16] = Drug level in NMRI mouse spleen/pancreas assessed as standard uptake value at 3.7 MBq/mL, iv after 60 mins by gamma counting; details: in vivo, 1 h; in short: as §2
[17] = system: Lung; assay: Biodistribution in NMRI mouse lung at 3.7 MBq/mL, iv after 2 mins by gamma counting; details: in vivo; in short: as §1
[18] = system: Lung; assay: Biodistribution in NMRI mouse lung at 3.7 MBq/mL, iv after 60 mins by gamma counting; details: in vivo, 1 h; in short: as §1
[19] = system: Lung; assay: Biodistribution in NMRI mouse lung assessed per gram of tissue at 3.7 MBq/mL, iv after 2 mins by gamma counting; details: in vivo; in short: as §1
[20] = system: Lung; assay: Biodistribution in NMRI mouse lung assessed per gram of tissue at 3.7 MBq/mL, iv after 60 mins by gamma counting; details: in vivo, 1 h; in short: as §1
[21] = system: Lung; assay: Drug level in NMRI mouse lung assessed as standard uptake value at 3.7 MBq/mL, iv after 2 mins by gamma counting; details: in vivo; in short: as §2
[22] = system: Lung; assay: Drug level in NMRI mouse lung assessed as standard uptake value at 3.7 MBq/mL, iv after 60 mins by gamma counting; details: in vivo, 1 h; in short: as §2
[23] = system: Heart; assay: Biodistribution in NMRI mouse heart at 3.7 MBq/mL, iv after 2 mins by gamma counting; details: in vivo; in short: as §1
[24] = system: Heart; assay: Biodistribution in NMRI mouse heart at 3.7 MBq/mL, iv after 60 mins by gamma counting; details: in vivo, 1 h; in short: as §1
[25] = system: Heart; assay: Biodistribution in NMRI mouse heart assessed per gram of tissue at 3.7 MBq/mL, iv after 2 mins by gamma counting; details: in vivo; in short: as §1
[26] = system: Heart; assay: Drug level in NMRI mouse heart assessed as standard uptake value at 3.7 MBq/mL, iv after 2 mins by gamma counting; details: in vivo; in short: as §2
[27] = system: Heart; assay: Drug level in NMRI mouse heart assessed as standard uptake value at 3.7 MBq/mL, iv after 60 mins by gamma counting; details: in vivo, 1 h; in short: as §2
[28] = system: Intestine; assay: Biodistribution in NMRI mouse intestine at 3.7 MBq/mL, iv after 2 mins by gamma counting; details: in vivo; in short: as §1
[29] = system: Stomach; assay: Biodistribution in NMRI mouse stomach at 3.7 MBq/mL, iv after 60 mins by gamma counting; details: in vivo, 1 h; in short: as §1
[30] = Biodistribution in NMRI mouse cerebrum at 3.7 MBq/mL, iv after 2 mins by gamma counting; details: in vivo; in short: as §1
[31] = Biodistribution in NMRI mouse cerebrum at 3.7 MBq/mL, iv after 60 mins by gamma counting; details: in vivo, 1 h; in short: as §1
[32] = Biodistribution in NMRI mouse cerebrum assessed per gram of tissue at 3.7 MBq/mL, iv after 60 mins by gamma counting; details: in vivo, 1 h; in short: as §1
[33] = Drug level in NMRI mouse cerebrum assessed as standard uptake value at 3.7 MBq/mL, iv after 60 mins by gamma counting; details: in vivo, 1 h; in short: as §2
[34] = system: Cerebellum; assay: Biodistribution in NMRI mouse cerebellum at 3.7 MBq/mL, iv after 2 mins by gamma counting; details: in vivo; in short: as §1
[35] = system: Cerebellum; assay: Biodistribution in NMRI mouse cerebellum at 3.7 MBq/mL, iv after 60 mins by gamma counting; details: in vivo, 1 h; in short: as §1
[36] = system: Cerebellum; assay: Biodistribution in NMRI mouse cerebellum assessed per gram of tissue at 3.7 MBq/mL, iv after 60 mins by gamma counting; details: in vivo, 1 h; in short: as §1
[37] = system: Cerebellum; assay: Drug level in NMRI mouse cerebellum assessed as standard uptake value at 3.7 MBq/mL, iv after 2 mins by gamma counting; details: in vivo; in short: as §2
[38] = system: Cerebellum; assay: Drug level in NMRI mouse cerebellum assessed as standard uptake value at 3.7 MBq/mL, iv after 60 mins by gamma counting; details: in vivo, 1 h; in short: as §2
[39] = system: Blood; assay: Biodistribution in NMRI mouse blood at 3.7 MBq/mL, iv after 2 mins by gamma counting; details: in vivo; in short: as §1
[40] = system: Blood; assay: Biodistribution in NMRI mouse blood at 3.7 MBq/mL, iv after 60 mins by gamma counting; details: in vivo, 1 h; in short: as §1
[41] = system: Blood; assay: Biodistribution in NMRI mouse blood assessed per gram of tissue at 3.7 MBq/mL, iv after 2 mins by gamma counting; details: in vivo; in short: as §1
[42] = system: Blood; assay: Biodistribution in NMRI mouse blood assessed per gram of tissue at 3.7 MBq/mL, iv after 60 mins by gamma counting; details: in vivo, 1 h; in short: as §1
[43] = system: Blood; assay: Drug level in NMRI mouse blood assessed as standard uptake value at 3.7 MBq/mL, iv after 2 mins by gamma counting; details: in vivo; in short: as §2

Work on `[11CH3]Nc1ccc(-c2nc3ccc(O)cc3s2)cc1` [PITTSBURGH COMPOUND B] yielded a Drug uptake [1] of 0.2%, a Drug uptake [2] of 24.4% and a Drug uptake [3] of 10.3%. It also gave a Drug uptake [4] of 19.9%, a Drug uptake [5] of 9.1% and an SUV [6] of 7.4. It also gave an SUV [7] of 3.3, a Drug uptake [8] of 15.6% and a Drug uptake [9] of 9.8%. The Drug uptake [10] was 7.9%, the SUV [11] was 2.9 and the Drug uptake [12] was 0.6%. For the same compound, the Drug uptake [13] was 0.1%, the Drug uptake [14] was 4.7% and the Drug uptake [15] was 0.7%. The SUV [16] was 0.2, the Drug uptake [17] was 0.9% and the Drug uptake [18] was 0.3%. The Drug uptake [19] was 3.6%, the Drug uptake [20] was 1.3% and the SUV [21] was 1.3. For the same compound, the SUV [22] was 0.4, the Drug uptake [23] was 0.6% and the Drug uptake [24] was 0.3%. It also gave a Drug uptake [25] of 4.2%, an SUV [26] of 1.5 and an SUV [27] of 0.7. For the same compound, the Drug uptake [28] was 12%, the Drug uptake [29] was 0.3% and the Drug uptake [30] was 1.08%. It also gave a Drug uptake [31] of 0.18%, a Drug uptake [32] of 0.6% and an SUV [33] of 0.22. For the same compound, the Drug uptake [34] was 0.17%, the Drug uptake [35] was 0.03% and the Drug uptake [36] was 0.31%. The SUV [37] was 0.59, the SUV [38] was 0.11 and the Drug uptake [39] was 7.9%. For the same compound, the Drug uptake [40] was 2.7%, the Drug uptake [41] was 3.1% and the Drug uptake [42] was 1.1%. It also gave an SUV [43] of 1.13.
